≈ marks a conversion by molar mass, not a printed value.
Assays:
Type in all cases: functional
Bacillus subtilis [1] = experiment: Growth inhibition of Bacillus subtilis NCIM 2079 at 3 ug/ml measured after 12 hrs relative to control; conditions: NCIM 2079, 12 h, read-out: GI
Procedure, shortened: (§1)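 Bacteria grown in LB at 37 °C and 180 rpm to OD 1. Compounds added to wells, then 0.1% inoculum of 1 OD culture (620 nm). Growth read as OD at 620 nm after 8 h for gram-negative and after 12 h for gram-positive strains.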

Bacillus subtilis [2] = experiment: Antibacterial activity against Bacillus subtilis NCIM 2079 measured after 12 hrs; conditions: NCIM 2079, 12 h; procedure, shortened: as §1
[3] = test system: Mycobacterium tuberculosis; experiment: Growth inhibition of Mycobacterium bovis BCG ATCC 35743 at dormant stage at 10 ug/ml measured after 12 days by nitrate reductase dye based two fold dilution method relative to control; conditions: BCG str. ATCC 35743, 288 h, read-out: GI
Procedure, shortened: (§2)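 M. bovis BCG was grown in Dubos medium and assayed in Mycobacterium pheli minimal medium (pH 6.6), with compounds from DMSO stocks. Incubation lasted 8 days for active and 12 days for dormant cultures. Viability was read by nitrate reductase at 540 nm against cell-free blanks, with vehicle set as 100% growth. Primary screen was at 30, 10 and 3 µg/ml, in triplicate, mean ± SD. MIC was taken from dose-response curves.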

Bacillus subtilis [4] = experiment: Growth inhibition of Bacillus subtilis NCIM 2079 at 10 ug/ml measured after 12 hrs relative to control; conditions: NCIM 2079, 12 h, read-out: GI; procedure, shortened: as §1
[5] = test system: Mycobacterium tuberculosis; experiment: Growth inhibition of Mycobacterium tuberculosis H37Ra ATCC 25177 at dormant stage measured after 12 days by XTT dye based two fold dilution method; conditions: H37Ra ATCC 25177, 288 h
Procedure, shortened: (§3)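 MTB H37Ra was grown in Dubos medium, then exposed in Mycobacterium pheli minimal medium (pH 6.6) to compounds dissolved in DMSO. The assay ended on day 8 (active) or day 12 (dormant). Viable cells were measured by XTT reduction menadione assay at 470 nm, blank-corrected, relative to vehicle control. Triplicates were expressed as mean ± SD. MIC came from dose-response curves.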

Staphylococcus aureus [6] = experiment: Growth inhibition of Staphylococcus aureus NCIM 2010 at 3 ug/ml measured after 12 hrs relative to control; conditions: NCIM 2010, 12 h, read-out: GI; procedure, shortened: as §1
Aspergillus niger = experiment: Antifungal activity against Aspergillus niger NCIM 1196 by standard agar method
Procedure, shortened: (§4)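 MICs determined by standard agar method; DMSO as solvent control.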

Pseudomonas fluorescens [7] = experiment: Growth inhibition of Pseudomonas fluorescens NCIM 2036 at 10 ug/ml measured after 8 hrs relative to control; conditions: NCIM 2036, 8 h, read-out: GI; procedure, shortened: as §1
[8] = test system: Mycobacterium tuberculosis; experiment: Growth inhibition of Mycobacterium bovis BCG ATCC 35743 at dormant stage at 3 ug/ml measured after 12 days by nitrate reductase dye based two fold dilution method relative to control; conditions: BCG str. ATCC 35743, 288 h, read-out: GI; procedure, shortened: as §2
[9] = test system: Mycobacterium tuberculosis; experiment: Growth inhibition of Mycobacterium tuberculosis H37Ra ATCC 25177 at active stage measured after 8 days by XTT dye based two fold dilution method; conditions: H37Ra ATCC 25177, 192 h; procedure, shortened: as §3
[10] = test system: Mycobacterium tuberculosis; experiment: Growth inhibition of Mycobacterium bovis BCG ATCC 35743 at dormant stage at 30 ug/ml measured after 12 days by nitrate reductase dye based two fold dilution method relative to control; conditions: BCG str. ATCC 35743, 288 h, read-out: GI; procedure, shortened: as §2
[11] = test system: Mycobacterium tuberculosis; experiment: Growth inhibition of Mycobacterium bovis BCG ATCC 35743 at active stage measured after 8 days by nitrate reductase dye based two fold dilution method; conditions: BCG str. ATCC 35743, 192 h; procedure, shortened: as §2
Staphylococcus aureus [12] = experiment: Growth inhibition of Staphylococcus aureus NCIM 2010 at 10 ug/ml measured after 12 hrs relative to control; conditions: NCIM 2010, 12 h, read-out: GI; procedure, shortened: as §1
Staphylococcus aureus [13] = experiment: Antibacterial activity against of Staphylococcus aureus NCIM 2010 measured after 12 hrs; conditions: NCIM 2010, 12 h; procedure, shortened: as §1
Escherichia coli [14] = experiment: Growth inhibition of Escherichia coli NCIM 2688 at 30 ug/ml measured after 8 hrs relative to control; conditions: NCIM 2688, 8 h, read-out: GI; procedure, shortened: as §1
Bacillus subtilis [15] = experiment: Growth inhibition of Bacillus subtilis NCIM 2079 at 30 ug/ml measured after 12 hrs relative to control; conditions: NCIM 2079, 12 h, read-out: GI; procedure, shortened: as §1
Escherichia coli [16] = experiment: Growth inhibition of Escherichia coli NCIM 2688 at 10 ug/ml measured after 8 hrs relative to control; conditions: NCIM 2688, 8 h, read-out: GI; procedure, shortened: as §1
Aspergillus flavus = experiment: Antifungal activity against Aspergillus flavus NCIM 539 by standard agar method; procedure, shortened: as §4
Escherichia coli [17] = experiment: Growth inhibition of Escherichia coli NCIM 2688 at 3 ug/ml measured after 8 hrs relative to control; conditions: NCIM 2688, 8 h, read-out: GI; procedure, shortened: as §1
Pseudomonas fluorescens [18] = experiment: Antibacterial activity against Pseudomonas fluorescens NCIM 2036 measured after 8 hrs; conditions: NCIM 2036, 8 h; procedure, shortened: as §1
[19] = Antifungal activity against Fusarium oxysporum NCIM 1332 by standard agar method; procedure, shortened: as §4
Pseudomonas fluorescens [20] = experiment: Growth inhibition of Pseudomonas fluorescens NCIM 2036 at 30 ug/ml measured after 8 hrs relative to control; conditions: NCIM 2036, 8 h, read-out: GI; procedure, shortened: as §1
[21] = Antifungal activity against Cryptococcus neoformans NCIM 576 by standard agar method; procedure, shortened: as §4
Pseudomonas fluorescens [22] = experiment: Growth inhibition of Pseudomonas fluorescens NCIM 2036 at 3 ug/ml measured after 8 hrs relative to control; conditions: NCIM 2036, 8 h, read-out: GI; procedure, shortened: as §1
Escherichia coli [23] = experiment: Antibacterial activity against Escherichia coli NCIM 2688 measured after 8 hrs; conditions: NCIM 2688, 8 h; procedure, shortened: as §1
Candida albicans = experiment: Antifungal activity against Candida albicans NCIM 3471 by standard agar method; procedure, shortened: as §4
Staphylococcus aureus [24] = experiment: Growth inhibition of Staphylococcus aureus NCIM 2010 at 30 ug/ml measured after 12 hrs relative to control; conditions: NCIM 2010, 12 h, read-out: GI; procedure, shortened: as §1
[25] = test system: Mycobacterium tuberculosis; experiment: Growth inhibition of Mycobacterium bovis BCG ATCC 35743 at dormant stage measured after 12 days by nitrate reductase dye based two fold dilution method; conditions: BCG str. ATCC 35743, 288 h; procedure, shortened: as §2

Structure (SMILES) | inhibition of growth at 3 µg/mL (Bacillus subtilis [1]) [%] | MIC (Bacillus subtilis [2]) [µg/mL] | inhibition of growth at 10 µg/mL [3] [%] | inhibition of growth at 10 µg/mL (Bacillus subtilis [4]) [%] | IC50 [5] [µg/mL] | IC90 [5] [µg/mL] | inhibition of growth at 3 µg/mL (Staphylococcus aureus [6]) [%] | MIC (Aspergillus niger) [µg/mL] | inhibition of growth at 10 µg/mL (Pseudomonas fluorescens [7]) [%] | inhibition of growth at 3 µg/mL [8] [%] | IC50 [9] [µg/mL] | IC90 [9] [µg/mL] | inhibition of growth at 30 µg/mL [10] [%] | IC50 [11] [µg/mL] | IC90 [11] [µg/mL] | inhibition of growth at 10 µg/mL (Staphylococcus aureus [12]) [%] | MIC (Staphylococcus aureus [13]) [µg/mL] | inhibition of growth at 30 µg/mL (Escherichia coli [14]) [%] | inhibition of growth at 30 µg/mL (Bacillus subtilis [15]) [%] | inhibition of growth at 10 µg/mL (Escherichia coli [16]) [%] | also measured
O=C(O)CN1C(=O)/C(=C/c2cc3cc(Cl)ccc3nc2Cl)SC1=S | -4.86 | > 30 | 2.07 | -12.6 | > 30 | > 30 | -1.15 | 100 (≈ 250 µM) | -1.23 | -9.46 | > 30 | > 30 | 9.92 | > 30 | > 30 | 3.88 | > 30 | -14 | 1.23 | -12.4 | MIC (Aspergillus flavus): 150 µg/mL (≈ 376 µM); inhibition of growth at 3 µg/mL (Escherichia coli [17]): -12.7%; MIC (Pseudomonas fluorescens [18]): > 30 µg/mL; MIC [19]: 150 µg/mL (≈ 376 µM); inhibition of growth at 30 µg/mL (Pseudomonas fluorescens [20]): -2.12%; MIC [21]: 125 µg/mL (≈ 313 µM); inhibition of growth at 3 µg/mL (Pseudomonas fluorescens [22]): -72.5%; MIC (Escherichia coli [23]): > 30 µg/mL; MIC (Candida albicans): 125 µg/mL (≈ 313 µM); inhibition of growth at 30 µg/mL (Staphylococcus aureus [24]): -32.2%; IC50 [25]: > 30 µg/mL; IC90 [25]: > 30 µg/mL
O=C(O)CCN1C(=O)/C(=C/c2cc3cc(F)ccc3nc2Cl)SC1=S | -5.16 | > 30 | 23.5 | -4.74 | > 30 | > 30 | 5.15 | 25 (≈ 63 µM) | -7.25 | 18.2 | > 30 | > 30 | 59.8 | > 30 | > 30 | -12.1 | > 30 | 22.4 | -9.07 | 21.4 | MIC (Aspergillus flavus): 25 µg/mL (≈ 63 µM); inhibition of growth at 3 µg/mL (Escherichia coli [17]): 15.7%; MIC (Pseudomonas fluorescens [18]): > 30 µg/mL; MIC [19]: 50 µg/mL (≈ 126 µM); inhibition of growth at 30 µg/mL (Pseudomonas fluorescens [20]): 7.54%; MIC [21]: 25 µg/mL (≈ 63 µM); inhibition of growth at 3 µg/mL (Pseudomonas fluorescens [22]): 9.73%; MIC (Escherichia coli [23]): > 30 µg/mL; MIC (Candida albicans): 50 µg/mL (≈ 126 µM); inhibition of growth at 30 µg/mL (Staphylococcus aureus [24]): -23.8%; IC50 [25]: > 30 µg/mL; IC90 [25]: > 30 µg/mL
O=C(O)CCN1C(=O)/C(=C/c2cc3ccccc3nc2Cl)SC1=S | 3 | > 30 | -18.9 | 6.32 | > 30 | > 30 | -28.2 | 75 (≈ 198 µM) | -0.29 | -3.3 | > 30 | > 30 | 49.1 | > 30 | > 30 | -20.6 | > 30 | -59 | 6.41 | -52.5 | MIC (Aspergillus flavus): 50 µg/mL (≈ 132 µM); inhibition of growth at 3 µg/mL (Escherichia coli [17]): -47.5%; MIC (Pseudomonas fluorescens [18]): > 30 µg/mL; MIC [19]: 125 µg/mL (≈ 330 µM); inhibition of growth at 30 µg/mL (Pseudomonas fluorescens [20]): -6.76%; MIC [21]: 50 µg/mL (≈ 132 µM); inhibition of growth at 3 µg/mL (Pseudomonas fluorescens [22]): -48%; MIC (Escherichia coli [23]): > 30 µg/mL; MIC (Candida albicans): 100 µg/mL (≈ 264 µM); inhibition of growth at 30 µg/mL (Staphylococcus aureus [24]): -22.9%; IC50 [25]: > 30 µg/mL; IC90 [25]: > 30 µg/mL

— ChEMBL document CHEMBL3877264, “Quinolidene-rhodanine conjugates: Facile synthesis and biological evaluation” (Eur J Med Chem, 2017)
